Measured values published in ChEMBL document CHEMBL1139126, “Diazenedicarboxamides as inhibitors of D-alanine-D-alanine ligase (Ddl)” (Bioorg Med Chem Lett, 2007).
Converted amounts (≈) assume the structure as drawn.

Columns and labels:
Escherichia coli [1] = test: Inhibition of Escherichia coli DdlB assessed as residual activity at 500 uM
In short: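 Endpoint phosphate-release assay using purified DdlB with 500 µM test compound, 700 µM D-Ala, 500 µM ATP, in 38.5 mM Hepes pH 8.0 with MgCl2, (NH4)2SO4 and 5% DMSO. Run 30 min at 37 °C, then Biomol reagent and A650 read. Residual activity relative to an uninhibited assay. Mean of two independent experiments.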

[2] = Inhibition of Escherichia coli DdlB
In short: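 Purified E. coli DdlB in 38.5 mM Hepes pH 8.0, 3.25 mM MgCl2, 6.5 mM (NH4)2SO4, 700 µM D-Ala, 500 µM ATP, 5% DMSO, with a range of inhibitor concentrations. Incubated 30 min at 37 °C. Released phosphate detected by Biomol reagent, A650 after 5 min. IC50 taken from residual activity versus no-inhibitor control. Means of two independent experiments.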

Escherichia coli [3] = test: Antibacterial activity against Escherichia coli 1411; format: functional
In short: (§1)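 Broth microdilution MIC in IsoSensitest broth; inoculum 10⁴ cells per mL for E. coli, 10⁶ cells per mL for S. aureus. Compounds in 2-fold dilution series prepared in 50% DMSO. Incubated 16 h at 37 °C with OD600 read every 10 min, shaken 30 s before each read. MIC = lowest concentration preventing growth.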

Escherichia coli [4] = test: Antibacterial activity against acrAB deficient Escherichia coli 1411; format: functional; in short: as §1
Staphylococcus aureus = test: Antibacterial activity against Staphylococcus aureus 8325-4; format: functional; in short: as §1

Structure (SMILES)	Activity (Escherichia coli [1]) [%]	IC50 [2] [µM]	MIC (Escherichia coli [3]) [µg/mL]	MIC (Escherichia coli [4]) [µg/mL]	MIC (Staphylococcus aureus) [µg/mL]
CCOC(=O)NNC(=O)Nc1cccc(Cl)c1	0	–	–	–	–
CCOC(=O)/N=N/C(=O)Nc1ccc([N+](=O)[O-])cc1	40	–	–	–	–
O=C(/N=N/C(=O)Nc1ccccc1)NCc1ccncc1	–	106	64 (≈ 226 µM)	32 (≈ 113 µM)	128 (≈ 452 µM)
O=C(/N=N/C(=O)Nc1cccc(Cl)c1)NCc1cccnc1	–	15	64 (≈ 201 µM)	64 (≈ 201 µM)	256 (≈ 806 µM)
O=C(/N=N/C(=O)Nc1cccc(Cl)c1)NCc1ccncc1	–	33	64 (≈ 201 µM)	64 (≈ 201 µM)	64 (≈ 201 µM)
O=C(/N=N/C(=O)Nc1ccccc1)NCc1cccnc1	–	36	64 (≈ 226 µM)	64 (≈ 226 µM)	128 (≈ 452 µM)
O=C(/N=N/C(=O)Nc1ccc(F)cc1)NCc1ccncc1	–	73	64 (≈ 212 µM)	64 (≈ 212 µM)	128 (≈ 425 µM)
CCOC(=O)/N=N/C(=O)Nc1ccccc1	1	–	–	–	–
N[C@@H]1CONC1=O [CYCLOSERINE]	–	314	16 (≈ 157 µM)	16 (≈ 157 µM)	32 (≈ 313 µM)
CC(C)(C)OC(=O)/N=N/C(=O)NCCCl	7	–	–	–	–
COC(=O)NNC(=O)NCCCl	5	–	–	–	–
O=C(/N=N/C(=O)NCc1ccccn1)NCCCl	–	119	> 256	> 256	> 256
CC(C)c1ccc(NC(=O)/N=N/C(=O)NCCCl)cc1	–	49	> 256	> 256	> 256
O=C(/N=N/C(=O)NCc1ccncc1)NCCCl	–	236	128 (≈ 475 µM)	128 (≈ 475 µM)	> 256
O=C(/N=N/C(=O)NC1CCCCC1)NCc1ccncc1	–	121	256 (≈ 885 µM)	256 (≈ 885 µM)	128 (≈ 442 µM)
CN(C)CCNC(=O)NNC(=O)Nc1ccccc1	2	–	–	–	–

Structure (SMILES)	Activity (Escherichia coli [1]) [%]	IC50 [2] [µM]	MIC (Escherichia coli [3]) [µg/mL]	MIC (Escherichia coli [4]) [µg/mL]	MIC (Staphylococcus aureus) [µg/mL]
CCOC(=O)NNC(=O)Nc1ccc(F)cc1	0	–	–	–	–
CN(C)CCNC(=O)/N=N/C(=O)Nc1ccccc1	–	> 500	–	–	–
CCOC(=O)/N=N/C(=O)Nc1ccc(F)cc1	37	–	–	–	–
CC(C)(C)c1ccc(NC(=O)/N=N/C(=O)NCc2ccncc2)cc1	–	> 500	–	–	–
O=C(/N=N/C(=O)NCCCl)NCCCl	–	133	> 256	> 256	> 256
O=C(/N=N/C(=O)NCc1cccnc1)NCc1cccnc1	–	123	> 256	> 256	> 256
CCOC(=O)NNC(=O)Nc1ccc([N+](=O)[O-])cc1	1	–	–	–	–
CCOC(=O)NNC(=O)Nc1ccccc1	1	–	–	–	–
CCC(C)c1ccc(NC(=O)/N=N/C(=O)NCCCl)cc1 (stereo not drawn)	–	25	> 256	> 256	> 256
O=C(NCc1cccnc1)NNC(=O)Nc1ccccc1	0	–	–	–	–
O=C(NCc1cccnc1)NNC(=O)Nc1cccc(Cl)c1	3	–	–	–	–
O=C(/N=N/C(=O)Nc1ccccc1)NCc1ccccn1	–	111	64 (≈ 226 µM)	64 (≈ 226 µM)	64 (≈ 226 µM)
COC(=O)/N=N/C(=O)NCCCl	7	–	–	–	–
CCOC(=O)/N=N/C(=O)Nc1cccc(Cl)c1	33	–	–	–	–
COC(=O)NNC(=O)NC1CCCCC1	1	–	–	–	–
